Assay [1] concerns the target T1, Mu-type opioid receptor (Cavia porcellus, UniProt P97266). Kind of assay: Agonist activity at mu opioid receptor in Hartley guinea pig intestine assessed as inhibition of electrically evoked myenteric plexus longitudinal muscle contractions. The format is functional, tissue-based. The essentials:
(§1)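 Isolated tissue in organ baths of balanced physiological salt buffer, pH 7.5: male Hartley guinea pig ileum myenteric plexus longitudinal muscle (μ) or single mouse vas deferens (δ). Agonist inhibition of electrically evoked contractions; IC50 (nM) from dose–response curves, mean ± SE of five to six separate tissue preparations.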

The subject of another assay is Hippocampus. Kind of assay: Inhibition of ethanol-induced frequency of spontaneous inhibitory post-synaptic currents in rat hippocampal neurons by patch clamp technique at 300 nM. It is filed as functional. A digest of the protocol:
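Rat hippocampal slices (300 µm), held in oxygenated ACSF 60 min at room temperature. Whole-cell patch clamp of CA1 pyramidal cells at −70 mV. GABAA IPSCs isolated with 50 µM AP5 and 20 µM DNQX. Recording periods of 10 min each: baseline, then 60 mM EtOH, then compound in EtOH. n = 6 slices; paired t-tests.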

In assay [2] the target is T1, Mu-type opioid receptor. The assay is described as follows: Antagonist activity at mu opioid receptor in Hartley guinea pig intestine assessed as inhibition of DAMGO-induced effect on myenteric plexus longitudinal muscle contractions. The format is functional, tissue-based. To be noted: read-out: pA2 (converted).
Assay [3] is described as follows: Ratio of pA2 for delta opioid receptor in MVD to pA2 for mu opioid receptor in GPI. The format is functional.
For assay [4], the target named is Mu-type opioid receptor (Rattus norvegicus, UniProt P33535). Kind of assay: Displacement of [3H]DAMGO from mu opioid receptor in rat brain P2 synaptosome. The format is tissue-based.
Assay [5] concerns the target T2, Delta-type opioid receptor (Mus musculus, UniProt P32300). The assay is described as follows: Antagonist activity at delta opioid receptor in mouse vas deferens assessed as inhibition of deltorphin 2-induced effect on muscle contractions. It is filed as functional, tissue-based. The conditions noted are these: read-out: pA2 (converted).
Assay [6] addresses T2, Delta-type opioid receptor. Kind of assay: Agonist activity at delta opioid receptor in mouse vas deferens assessed as inhibition of electrically evoked muscle contractions. The format is functional, tissue-based. A digest of the protocol:
as §1

For assay [7], the target named is Delta-type opioid receptor (Rattus norvegicus, UniProt P33533). Kind of assay: Displacement of [3H]deltorphin 2 from delta opioid receptor in rat brain P2 synaptosome. The format is tissue-based. A general note: In a radioligand displacement assay an active substance lowers the binding of a labelled ligand.
Assay [8] deals with Opioid receptors; mu & delta (Rattus norvegicus) (UniProt P33533+P33535). Kind of assay: Selectivity for rat mu opioid receptor over rat delta opioid receptor. It is filed as protein assay.
The target of assay [9] is Mu-type opioid receptor (Cavia porcellus) (UniProt P97266). The assay is described as follows: Agonist activity at mu opioid receptor in Hartley guinea pig intestine assessed as inhibition of electrically evoked myenteric plexus longitudinal muscle contractions at 10000 nM. The format is functional, tissue-based.
The target of assay [10] is Delta-type opioid receptor (Mus musculus) (UniProt P32300). Kind of assay: Agonist activity at delta opioid receptor in mouse vas deferens assessed as inhibition of electrically evoked muscle contractions at 10000 nM. It is filed as functional, tissue-based.
The test system of assay [11] is Mus musculus. Kind of assay: Inhibition of morphine-induced antinociception in mouse at 2.38 ng, icv after 10 mins by hot plate test. The format is functional. The essentials: (§2)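 Male mice received morphine 4 mg/kg sc, then test compound icv 5 min later. Hot plate at 55.0 °C; latency to hind-paw licking or shaking, baseline 15 s, cut-off 30 s, read 10 min after icv dosing. Results as %MPE. AD50 is the dose blocking 50% of morphine antinociception at 10 min; 95% confidence limits; n = 10–17 mice per point.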

Assay [12] concerns Mus musculus. The assay is described as follows: Inhibition of morphine-induced antinociception in mouse at 0.148 ng, icv after 10 mins by hot plate test. The format is functional, organism-based. The essentials: as §2
For orientation: In hot-plate and tail-flick tests a longer latency is read as antinociception.

In assay [13] the test system is Mus musculus. Kind of assay: Inhibition of morphine-induced spinal antinociception in intracerebroventricularly dosed mouse by tail-flick test. It is filed as functional, organism-based. The essentials:
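Male mice given morphine 4 mg/kg sc, then compound icv 5 min later. Tail-flick latency measured to radiant heat, baseline 2–3 s, cut-off 8 s.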

Active and inactive are the calls of the source. A value given as a limit tells only on which side of the number the result lay.

T1 sequence (P97266 whole entry): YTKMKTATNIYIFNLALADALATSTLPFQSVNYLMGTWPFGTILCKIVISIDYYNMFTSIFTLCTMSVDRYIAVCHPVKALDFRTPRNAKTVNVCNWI
Sequence of Delta-type opioid receptor (Mus musculus) (P32300 whole entry): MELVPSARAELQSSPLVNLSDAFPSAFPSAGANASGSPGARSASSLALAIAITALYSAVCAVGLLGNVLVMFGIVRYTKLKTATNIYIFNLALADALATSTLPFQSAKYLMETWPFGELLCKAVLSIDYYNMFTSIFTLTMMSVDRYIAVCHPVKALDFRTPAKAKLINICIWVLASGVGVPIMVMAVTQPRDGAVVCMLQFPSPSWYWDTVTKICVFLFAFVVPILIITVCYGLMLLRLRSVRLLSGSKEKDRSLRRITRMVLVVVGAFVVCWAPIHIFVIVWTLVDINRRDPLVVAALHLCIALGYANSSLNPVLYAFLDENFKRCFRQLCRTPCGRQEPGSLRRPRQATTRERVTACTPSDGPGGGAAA
T2 sequence (P32300 whole entry): as above
Sequence of Opioid receptors; mu & delta (Rattus norvegicus) (P33533 whole entry, looked up): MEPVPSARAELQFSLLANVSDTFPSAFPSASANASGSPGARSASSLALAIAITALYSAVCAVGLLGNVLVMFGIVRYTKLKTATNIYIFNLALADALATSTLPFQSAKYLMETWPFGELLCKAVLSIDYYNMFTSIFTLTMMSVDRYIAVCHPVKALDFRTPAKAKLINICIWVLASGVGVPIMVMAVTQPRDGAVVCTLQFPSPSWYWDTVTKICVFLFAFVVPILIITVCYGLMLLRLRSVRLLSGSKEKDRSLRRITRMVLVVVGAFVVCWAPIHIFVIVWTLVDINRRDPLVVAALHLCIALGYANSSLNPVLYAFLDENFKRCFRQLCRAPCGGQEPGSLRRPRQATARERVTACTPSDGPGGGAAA
Sequence of Opioid receptors; mu & delta (Rattus norvegicus) (P33535 whole entry, looked up): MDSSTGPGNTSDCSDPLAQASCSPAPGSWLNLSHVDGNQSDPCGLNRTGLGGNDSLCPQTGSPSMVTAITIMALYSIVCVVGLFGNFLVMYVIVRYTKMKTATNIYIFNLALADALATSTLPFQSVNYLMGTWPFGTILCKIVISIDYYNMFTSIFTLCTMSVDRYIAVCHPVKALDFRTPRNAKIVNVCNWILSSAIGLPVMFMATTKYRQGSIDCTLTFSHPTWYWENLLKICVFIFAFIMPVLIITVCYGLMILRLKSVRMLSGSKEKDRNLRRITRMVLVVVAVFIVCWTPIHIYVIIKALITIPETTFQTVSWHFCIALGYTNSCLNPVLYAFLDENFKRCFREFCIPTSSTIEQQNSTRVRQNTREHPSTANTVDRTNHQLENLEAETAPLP
Sequence of Delta-type opioid receptor (Rattus norvegicus, UniProt P33533) (P33533 whole entry): as the sequence (P33533 whole entry, looked up) above
Sequence of Mu-type opioid receptor (Rattus norvegicus, UniProt P33535) (P33535 whole entry): as the sequence (P33535 whole entry, looked up) above
Sequence of Mu-type opioid receptor (Cavia porcellus) (P97266 whole entry): as the sequence (P97266 whole entry) above

`C=CCN[C@@H](Cc1c(C)cc(O)cc1C)C(=O)N1CCC[C@H]1C(=O)N[C@@H](Cc1c[nH]c2ccccc12)C(=O)N[C@@H](Cc1ccccc1)C(N)=O`: the IC50 (at Mu-type opioid receptor [1]; in [6]) was more than 10000 nM in each case. Moreover, testing at 0.3 µM in the assay on Hippocampus gave an inhibition of 26%. Moreover, the Kb is 6.61 nM on Mu-type opioid receptor [2] and 47.9 nM in [5]. Besides, in assay [3], the Ratio pA2 was 7.2. In addition, the Ki (in general, the equilibrium dissociation constant of an inhibitor or competing ligand from its target) came to 0.26 nM on Mu-type opioid receptor [4] and 10.3 nM in assay [7]. The Ratio Ki in assay [8] is 40. In addition, the figures for the inhibition in assay [9] and in [10] were 49% and 37.5%, respectively.

With `Cc1cc(O)cc(C)c1C[C@H](N)C(=O)N1CCC[C@H]1C(=O)N[C@@H](Cc1c[nH]c2ccccc12)C(=O)N[C@@H](Cc1ccccc1)C(N)=O`, the IC50 (usually the concentration at which inhibition is half-maximal) is 0.27 nM on Mu-type opioid receptor [1] and more than 10000 nM in assay [6]. Further, the figures for the Ki (on Mu-type opioid receptor [4]; in assay [7]) were 0.054 nM and 5.6 nM, respectively. Besides, the Kb in assay [5] is 2.51 nM. In addition, the Ratio Ki in assay [8] was found to be 104. In assay [10], the inhibition – broadly, the change of the read-out against control, counted positive when it falls – amounted to 21.6%.

For `C=CCN[C@@H](Cc1ccc(O)cc1)C(=O)N1CCC[C@H]1C(=O)N[C@@H](Cc1ccccc1)C(=O)N[C@@H](Cc1ccccc1)C(N)=O`, in assay [8], the Ratio Ki was determined as 57.

`C=CCN1CC[C@]23c4c5ccc(O)c4O[C@H]2C(=O)CC[C@@]3(O)[C@H]1C5` [NALOXONE] gave an AD50 in the assay with Mus musculus [11] of 2.38 ng.

For the molecule `C=CCN[C@@H](Cc1c(C)cc(O)cc1C)C(=O)N1CCC[C@H]1C(=O)N[C@@H](Cc1ccccc1)C(=O)N[C@@H](Cc1ccccc1)C(N)=O`, the IC50 (at Mu-type opioid receptor [1]; in assay [6]) was more than 10000 nM each time. For the same molecule, the Kb was 2.57 nM at Mu-type opioid receptor [2] and 479 nM in assay [5]. Further, the Ratio pA2 in assay [3] is 186. Further, the Ki on Mu-type opioid receptor [4] was 0.45 nM; in [7], 560 nM. Moreover, the result with Mus musculus [12] and in the assay with Mus musculus [13] was inactive. Moreover, the Ratio Ki in assay [8] amounted to 1240. In addition, the inhibition in assay [9] stood at 49.3%; in assay [10], 42.8%.

Turning to `C=CCNC(=O)[C@H](Cc1ccccc1)NC(=O)[C@H](Cc1ccccc1)NC(=O)[C@@H]1CCCN1C(=O)[C@H](Cc1ccc(O)cc1)NCC=C`, in assay [8], the Ratio Ki was 6.

The values above are taken from ChEMBL document CHEMBL1146321, “Transformation of mu-opioid receptor agonists into biologically potent mu-opioid receptor antagonists” (Bioorg Med Chem, 2007).
